ADAM10 inh = inhibitors of human ADAM10; 370,000 tested, 0.62% active; inhibition, % at 7 µM; recombinant ADAM10, EDANS/DABCYL FRET peptide cleavage, 3 h;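 active = inhibition above a per-campaign cutoff equal to the mean of compounds falling between control-based bounds plus 3 SD, cut at about 20% in these data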;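 note: 0% = DMSO wells while the 100% control is not disclosed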
PLCg1 inh = inhibitors of human phospholipase C gamma1. purified PLC-gamma1, fluorogenic substrate, fluorescence. inhibition, % at 12.2 µM. 370,000 tested, 0.84% active. AID 720700; in the data active = inhibition above about 9.5%
ADAM17 inh = inhibits human ADAM17; recombinant ADAM17, EDANS/DABCYL FRET peptide cleavage; inhibition, % at 6.95 µM; 370,000 tested, 0.83% active; AID 720648;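 active = inhibition above the mean of compounds lying between control limits plus 3 SD, set per campaign, cut at about 8.5% in these data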;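 note: 0% = DMSO-only wells as the low control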
PLC-beta3 inh = PLC-beta3 (human) inhibition, primary screen; 370,000 tested, 0.18% active; Purified PLC-beta3, fluorogenic substrate, fluorescence; inhibition, % at 12.2 µM; AID 720704; Q01970; in the data active = inhibition above about 11%;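 note: 0% = median of compound wells on plate and 100% = full blocker control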
DDE Tn6 FP inh = inhibitors of Tn6 peptide binding to human fibrin DD(E) | P02675 | Fibrin DD(E) TRITC-Tn6 fluorescence polarization displacement | inhibition, % at 8.3 µM | 370,000 tested, 0.21% active;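 active = inhibition above a per-campaign cutoff: mean of compounds within control limits plus 3 SD, cut at about 15% in these data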;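 note: 0% = median of all compound wells on the plate and 100% = blocking peptide control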
Tn7 DDE FP = DD(E)-Tn7 binding inhibition, primary FP screen; P02675; FP displacement of FITC-Tn7 peptide from fibrin DD(E); 0% = median of compound wells per plate; inhibition, % at 8.3 µM; 370,000 tested, 0.13% active; AID 720508;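 active = inhibition above the mean of compounds falling within the control limits plus 3 SD of them, cut at about 14% in these data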;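 note: 0% = plate median of compound wells and 100% = 10 µM Aha-Tn7 peptide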
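Assay system: Human clot-derived fibrin DD(E) complex | Buffer or medium: Tris/NaCl/CaCl2 buffer, pH 7.8 | Repeats: One replicate per compound | Benchmarks: Aha-Tn7 high control | Measure: % inhibition scaled between sample-field median and high-control FP | Schedule: 10 min plus 3 h, room temperature | Signal: Fluorescence polarization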
ADAM10 confirm = human ADAM10 inhibition, confirmation; shares compounds with ADAM10 inh; ADAM10 QFRET peptide cleavage, EDANS fluorescence; inhibition, % at 6.95 µM; 2,100 tested, 1% active; AID 743208;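 active = inhibition above about 20% chosen separately for each screening run, limit read from the data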;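 note: 0% = DMSO wells and 100% = marimastat wells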
ADAM17 ctr = ADAM17 inhibition, counter-screen for ADAM10 exosite hits | 2,100 tested, 0.5% active | ADAM17 QFRET peptide cleavage, EDANS fluorescence | shares compounds with ADAM10 inh | inhibition, % at 6.95 µM;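 active = mean triplicate inhibition above the solvent-only control wells' mean plus 3 SD, cut at about 12% in these data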;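 note: 0% = DMSO wells and 100% = marimastat wells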
Active calls of the source: *; . = not tested or not shown. Sampled rows, rich in hits. Any-hit rate of the full collection: about 2.3%.

SMILES	ADAM10 inh	PLCg1 inh	ADAM17 inh	PLC-beta3 inh	DDE Tn6 FP inh	Tn7 DDE FP	ADAM10 confirm	ADAM17 ctr
O=C(NCc1ccccc1)C1=C[C@H](c2ccccc2)C[C@H](OCc2ccc(CO)cc2)O1	20.2*	2.8	8.2	-0.1	-1.1	5.0	1.2	1.4
CCc1ccc(N2CC(C(=O)OCC(=O)NNC(=O)c3ccccc3)CC2=O)cc1 (centres undefined)	-8.6	-3.0	-4.8	-6.9	-7.1	-5.0	.	.
COc1cccc(-c2cnc(C(O)c3ccc(SC)cc3)[nH]2)c1 (centres undefined)	10.2	0.7	0.9	0.9	1.8	6.2	.	.
Cc1ccc(C(=O)c2ccccc2C(=O)OCC(=O)Nc2cccc([N+](=O)[O-])c2)cc1	27.1*	1.6	6.6	4.7	-3.6	-0.8	6.2	1.2
CCOC(=O)c1c(CN2CCN(C)CC2)oc2ccc(O)cc12	-5.4	0.6	-3.5	3.8	-9.0	-2.7	.	.
Cc1ccc(NC(=O)CN2C(=O)CCSc3ccccc32)cc1C	-6.7	-1.2	1.5	-1.9	-5.1	4.5	.	.
COc1ccc(N2CCN(CCNS(=O)(=O)c3ccc(C)cc3)CC2)cc1	86.0*	0.0	2.9	-4.1	7.3	-3.8	1.5	1.6
COc1ccc(S(=O)(=O)Nc2cc(OC)c(NC(=O)c3ccco3)cc2OC)cc1	21.1*	1.2	8.0	-11.3	-0.8	4.6	1.1	0.4
CC(=O)c1ccc(NC(=S)NC(C)c2ccc(Cl)cc2Cl)cc1 (centres undefined)	23.9*	2.0	8.0	-4.5	-10.8	-2.1	4.2	1.2
COc1ccccc1-n1cc(-c2ccc([N+](=O)[O-])cc2)[nH]c1=S	27.0*	-3.1	7.7	-8.9	-6.7	-4.8	2.6	0.6
COc1cc(/C=N/NC(=O)c2cc(-c3cccc(OC(C)C)c3)nc3ccccc23)ccc1O	27.6*	-6.6	7.2	-13.3	-7.2	-3.2	8.8	3.8
Cc1ccc(NC(=O)CSc2nc(NS(=O)(=O)c3ccc(C)cc3)cc(=O)[nH]2)cc1	23.0*	1.5	7.0	-1.9	2.7	-4.9	7.5	1.3
COC(=O)Cn1ccnc1[N+](=O)[O-]	-0.7	5.9	-2.3	5.9	2.0	6.2	.	.
O=C1c2cccc(OCc3ccc(F)cc3)c2CCN1Cc1ccccc1	19.9*	3.4	4.9	-0.7	-5.4	3.9	4.3	1.8
CC(NCC(=O)Nc1ccccc1C(=O)NC1CC1)c1ccc(S(N)(=O)=O)cc1 (centres undefined)	-15.7	-5.8	-3.6	-3.7	-5.4	4.9	.	.
CC(C)CCNC(=O)C(c1ccc(O)cc1)N(Cc1cccs1)C(=O)C1COc2ccccc2O1 (centres undefined)	22.3*	4.3	7.8	6.2	-5.5	2.5	6.4	1.8
Cc1ccc(NC(=S)NNC(=O)c2cnccn2)cc1	-3.5	-0.8	-0.4	0.7	3.1	-0.6	.	.
Cc1cc(C)cc(NC(=S)N2CCN(c3ncccn3)CC2)c1	34.7*	4.1	0.5	2.9	0.4	2.6	2.0	0.3
CC(C)CCNC(=O)[C@H]1COC(O)([C@H](Cc2ccccc2)NC(=O)[C@@H](NC(=O)OCc2ccccc2)C(C)C)CN1C (some centres undefined)	-2.8	-1.0	1.7	-1.6	4.0	0.3	.	.
CCn1c(=O)n(CC(=O)N2CCN(C(C)=O)CC2)c(=O)c2ccccc21	-12.4	-1.4	-5.3	-2.2	4.7	3.4	.	.
Cc1cc(C)c(Cn2cnc(-c3ccc([N+](=O)[O-])cc3)c2)c(C)c1	29.2*	-2.9	-16.1	-8.1	2.9	-13.0	3.8	1.2
O=C(O)CCC(=O)c1ccc(-c2ccccc2)cc1	-8.2	-2.9	-3.7	-1.0	9.0	9.9	.	.
CN(CC(=O)Nc1ccc(Cl)c(C(F)(F)F)c1)C(=O)Cc1c[nH]c2ccccc12	25.1*	-3.8	-4.1	-1.6	-6.7	-0.1	1.4	0.1
CCOC(=O)[C@]12CCCCC/C=C\1N(CCc1ccc(Cl)cc1)C(=O)[C@H]2CC(=O)NCC12CC3CC(CC(C3)C1)C2	-7.6	-1.5	-3.9	2.2	7.3	7.2	.	.
COCCCN1C(=O)[C@H](CC(=O)NCCCCc2ccccc2)[C@]2(C(=O)OC)CCCCC=C12	2.9	3.8	0.0	2.8	-1.3	-1.0	.	.
SMILES	ADAM10 inh	PLCg1 inh	ADAM17 inh	PLC-beta3 inh	DDE Tn6 FP inh	Tn7 DDE FP	ADAM10 confirm	ADAM17 ctr
COc1cc(C2c3cc4c(cc3C3OC(=O)C2C3CO)OCO4)cc(OC)c1OC (centres undefined)	-1.9	-1.7	-5.8	-0.8	-7.1	0.2	.	.
COc1cc(O)c2c(=O)c3c(O)ccc(O)c3oc2c1	82.6*	5.7	2.2	7.3	-15.6	2.3	3.0	0.1
COC(=O)c1cc(-c2ccc(C(C)(C)C)cc2)c(=O)n2c1CCC2	-6.2	-6.3	-2.3	-6.6	-5.5	0.0	.	.
Cc1ccc(S(=O)(=O)Nc2cccc(C(=O)N3CCN(c4ccccc4O)CC3)c2)cc1F	20.0*	-0.3	3.1	-14.9	-12.5	5.1	-1.3	0.9
COc1ccc(C)cc1S(=O)(=O)N(CC(=O)N1CCCC1)c1ccc(C)cc1	-14.4	-1.1	-0.1	-2.8	1.3	0.0	.	.
O=C(CC(Cc1ccccc1)C(=O)O)Nc1ccc(F)cc1 (centres undefined)	21.1*	6.2	-0.2	-1.2	2.9	4.6	-0.1	-0.4
O=C(NN=C1CCCCCC1)c1cccnc1	7.3	0.1	-1.1	3.4	-1.1	-4.1	.	.
Cc1nnc(NC(=O)c2ccncc2)s1	-0.9	2.2	-2.8	-1.4	-3.0	1.5	.	.
CCOC(=O)c1c(CN2CCN(c3ccccc3)CC2)oc2cc(Br)c(O)cc12	20.8*	3.0	6.7	-6.9	-3.9	-3.2	5.1	1.6
COc1ccc(Cl)cc1NS(=O)(=O)c1ccc(S(=O)(=O)N2CCCC2)cc1	20.0*	4.2	2.4	1.5	-6.9	-4.2	0.9	0.5
COc1ccc(-c2nnn3c2Cn2c4ccccc4c(=O)n2[C@@H](C)C3)cc1	-219.6	-21.6	-64.8	-29.0	-5.0	-1.2	.	.
O=C(c1ccccc1Oc1ccccc1)N1CCN(c2ccccc2F)CC1	2.2	2.0	2.7	1.5	-1.3	-1.3	.	.
C[C@@H](N)P(=O)(O)C[C@H](Cc1ccccc1)C(=O)O	2.7	3.3	0.1	-1.8	6.7	-6.2	.	.
CCCCC(=O)N1CCCC(c2nc3c(nnn3Cc3cc(C)ccc3C)c(=O)[nH]2)C1 (centres undefined)	88.1*	-5.7	-3.5	-0.4	8.0	4.1	-0.4	0.1

Bioassay records deposited in PubChem BioAssay by The Scripps Research Institute Molecular Screening Center.
